Results as given in ChEMBL document CHEMBL3098044, “Inhibition of carbonic anhydrases from the extremophilic bacteria Sulfurihydrogenibium yellostonense (SspCA) and S. azorense (SazCA) with a new series of sulfonamides incorporating aroylhydrazone-, [1,2,4]triazolo[3,4-b][1,3,4]thiadiazinyl- or 2-(cyanophenylmethylene)-1,3,4-thiadiazol-3(2H)-yl …” (Bioorg Med Chem, 2014).

Columns and labels:
[1] = Inhibition of Sulfurihydrogenibium yellowstonense YO3AOP1 carbonic anhydrase preincubated for 15 mins by stopped-flow CO2 hydration assay
Summary of the method: (§1)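 Initial rates of CA-catalysed CO2 hydration followed for 10–100 s with phenol red (0.2 mM) read at 557 nm, in 10–20 mM Hepes pH 7.5 with 20 mM Na2SO4 for ionic strength. CO2 1.7–17 mM. Inhibitors in water at 0.01 mM stock, diluted down to 0.01 nM. Enzyme and inhibitor preincubated at room temperature. Uncatalysed rates subtracted. Ki from non-linear least squares and Cheng–Prusoff, mean of at least three determinations.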

[2] = Inhibition of Sulfurihydrogenibium azorense alpha-carbonic anhydrase preincubated for 15 mins by stopped-flow CO2 hydration assay; summary of the method: as §1

SMILES | Ki [1] | Ki [2]
COc1ccc(C(=O)N/N=C(C)/C(=N/Nc2ccc(S(N)(=O)=O)cc2)S(=O)(=O)c2ccccc2)cc1 | 78.2 nM | 169 nM
CC(=O)C1=NN(c2ccc(S(N)(=O)=O)cc2)/C(=C(\C#N)C(=O)Nc2ccc(S(N)(=O)=O)cc2)S1 | 71 nM | 101 nM
CC(=N\NC(=O)c1cccs1)/C(Cl)=N/Nc1ccc(S(N)(=O)=O)cc1 | 6.4 nM | 14.9 nM
CC(=N\NC(=O)c1ccc(Cl)cc1)/C(=N/Nc1ccc(S(N)(=O)=O)cc1)S(=O)(=O)c1ccccc1 | 68.3 nM | 59.1 nM
Cc1nn2c(C)nnc2s/c1=N/Nc1ccc(S(N)(=O)=O)cc1 | 28.3 nM | 18.3 nM
COc1ccc(C(=O)N/N=C(C)/C(Cl)=N/Nc2ccc(S(N)(=O)=O)cc2)cc1 | 45.2 nM | 21.2 nM
COc1ccc(C(=O)N/N=C(C)/C(=N/Nc2ccc(S(N)(=O)=O)cc2)N2CCCCC2)cc1 | 62.8 nM | 4 nM

Continued by falling Ki [1], values first:

Ki [1] | Ki [2] | SMILES
89.1 nM | 116 nM | CC(=O)C1=NN(c2ccc(S(N)(=O)=O)cc2)C(=C(C#N)C#N)S1
80.6 nM | 8.1 nM | CC(=N\NC(=O)c1ccc(Cl)cc1)/C(=N/Nc1ccc(S(N)(=O)=O)cc1)N1CCCCC1
76.8 nM | 234 nM | CC(=O)C1=NN(c2ccc(S(N)(=O)=O)cc2)/C(=C(\C#N)C(=O)c2ccccc2)S1
74.5 nM | 21.9 nM | CC(=N\NC(=O)c1cccs1)/C(=N/Nc1ccc(S(N)(=O)=O)cc1)S(=O)(=O)c1ccccc1
51.1 nM | 18.5 nM | CC(=N\NC(=O)c1ccc(Cl)cc1)/C(Cl)=N/Nc1ccc(S(N)(=O)=O)cc1
47.9 nM | 9.7 nM | Cc1nn2c(-c3ccccc3)nnc2s/c1=N/Nc1ccc(S(N)(=O)=O)cc1
42.9 nM | 94.5 nM | CC(=N\NC(=O)c1ccccc1)/C(=N/Nc1ccc(S(N)(=O)=O)cc1)S(=O)(=O)c1ccccc1
38.7 nM | 193 nM | CCOC(=O)/C(C#N)=C1\SC(C(C)=O)=NN1c1ccc(S(N)(=O)=O)cc1
21.9 nM | 13.5 nM | CC(=N\NC(=O)c1ccccc1)/C(=N/Nc1ccc(S(N)(=O)=O)cc1)N1CCCCC1
20.5 nM | 0.77 nM | CC(=N\NC(=O)c1cccs1)/C(=N/Nc1ccc(S(N)(=O)=O)cc1)N1CCCCC1
6.2 nM | 24.3 nM | CC(=N\NC(=O)c1ccccc1)/C(Cl)=N/Nc1ccc(S(N)(=O)=O)cc1
